# Where “and” joins values, the source holds several entries; their conditions need not be identical. Equal entries are not always repeated. Where two headings read alike, the source gives them in different places.
# Legend:
# Food effect part = assay type: in vivo, human (healthy adult subjects); details: for Geometric means ratio, AUC0–last / Geometric means ratio, AUC0–∞ / Geometric means ratio, C max: Treatment C/D; for t 1/2 / AUC(0-t) / AUC(0-inf) / mean C max higher under fed (test) compared with fasted (reference) conditions: Group 2, FDC; for CVw (intrasubject coefficient of variation), AUC0–last / CVw (intrasubject coefficient of variation), AUC0–∞ / CVw (intrasubject coefficient of variation), C max: Group 2, Treatment C/D; for AUC(0-t): AUC0–last; for AUC(0-inf): AUC0–∞; for mean C max higher under fed (test) compared with fasted (reference) conditions: arithmetic means
# Method in brief: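 Healthy adults in a randomized two-way crossover, sequence C-D or D-C. Single oral fixed-dose tablet (10/40 mg) was given fed or fasted; both arms fasted overnight for at least 10 h. Fed dosing followed a high-fat, high-calorie breakfast per FDA guidance, eaten within 30 min. Plasma was sampled predose to 216 h and assayed by LC-MS/MS. Noncompartmental PK gave GMR 90% CIs against 80.00–125.00 limits.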
# [1] = Stability in plasma samples; assay type: in vitro ADME, human
# Bioequivalence part = assay type: in vivo, human (healthy adult subjects); details: for t 1/2 / AUC(0-t) / AUC(0-inf): mean (SD); for AUC(0-t): AUC0–last; for AUC(0-inf): AUC0–∞; for Geometric means ratio, AUC0–last / Geometric means ratio, AUC0–∞ / Geometric means ratio, C max: Group 1, FDC vs. free combination, Treatment A/B, fasted; for CVw (intrasubject coefficient of variation), AUC0–last / CVw (intrasubject coefficient of variation), AUC0–∞ / CVw (intrasubject coefficient of variation), C max: Group 1, Treatment A/B
# Method in brief: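 Single-centre, open-label, randomized two-period crossover in healthy adult men and women. Single oral doses were given after an overnight fast of at least 10 h: fixed-dose tablet (10/40 mg) versus 10 mg macitentan plus 40 mg Canadian-sourced tadalafil tablets. Plasma was sampled predose to 216 h and assayed by LC-MS/MS. Noncompartmental PK gave GMR 90% CIs against 80.00–125.00 limits and intrasubject CV.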
# [2] = no reference given; cited from earlier work
# [3] = cited from earlier work
# [4] = fasted (Treatment D), mean (SD)
# [5] = both, human, plasma, oral, fed (Treatment C), mean (SD)
# [6] = both, human, plasma, oral, fasted (Treatment D), mean (SD)
# [7] = Group 1, FDC, fasted (Treatment A)
# [8] = Group 1, free combination, fasted (Treatment B)
# [9] = both, human, plasma, oral, Group 1, FDC, fasted (Treatment A)
# [10] = both, human, plasma, oral, Group 1, free combination, fasted (Treatment B)
# [11] = in the presence of macitentan and metabolite
SMILES,"Geometric means ratio, AUC0–last (Food effect part; Group 2, FDC fed vs. fasted)","Geometric means ratio, AUC0–∞ (Food effect part; Group 2, FDC fed vs. fasted)","Geometric means ratio, C max (Food effect part; Group 2, FDC fed vs. fasted)",t 1/2 (Food effect part; [4]),"t 1/2 (Food effect part; fed (Treatment C), mean (SD))","CVw (intrasubject coefficient of variation), AUC0–last (Food effect part)","CVw (intrasubject coefficient of variation), AUC0–∞ (Food effect part)","CVw (intrasubject coefficient of variation), C max (Food effect part)",AUC(0-t) (Food effect part; [5]),AUC(0-inf) (Food effect part; [6]),AUC(0-inf) (Food effect part; [5]),stability in plasma samples at room temperature ([1]; in the presence of tadalafil),"stability in plasma samples, freeze/thaw cycles ([1]; in the presence of tadalafil)",t 1/2 (Bioequivalence part; [7]),t 1/2 (Bioequivalence part; [8]),AUC(0-t) (Bioequivalence part; [9]),AUC(0-t) (Bioequivalence part; [10]),AUC(0-inf) (Bioequivalence part; [9]),AUC(0-inf) (Bioequivalence part; [10]),biopharmaceutical classification system (BCS) class [2],also measured
NS(=O)(=O)Nc1ncnc(OCCOc2ncc(Br)cn2)c1-c1ccc(Br)cc1 [Aprocitentan],104.50%,103.98%,107.25%,49.7 (7.63) h,49.4 (6.02) h,7.2%,7.0%,7.4%,18900 ng·h/mL,19500 ng·h/mL,20300 ng·h/mL,at least 26 h,5 freeze/thaw cycles,50.7 (9.99) h,49.4 (6.92) h,20900 ng·h/mL,20800 ng·h/mL,22600 ng·h/mL,22500 ng·h/mL,–,"C max (Food effect part; Group 2, FDC 10/40 mg, fasted (Treatment D), mean (SD)): 165 (29.3) ng/ml; 90% CI of GMRs for all 3 PK parameters versus equivalence limits (Food effect part; Group 2, FDC fed vs. fasted): within the equivalence limits"
CCCNS(=O)(=O)Nc1ncnc(OCCOc2ncc(Br)cn2)c1-c1ccc(Br)cc1 [Macitentan],102.32%,102.13%,116.10%,–,14.1 (2.50) h,6.6%,6.4%,12.4%,6430 ng·h/mL,6340 ng·h/mL,6540 ng·h/mL,at least 26 h,5 freeze/thaw cycles,13.9 (2.87) h,–,5850 ng·h/mL,5800 ng·h/mL,5930 ng·h/mL,5900 ng·h/mL,2,"90% CI for the GMR of C max versus equivalence limits (80.00% to 125.00%) (Food effect part; Group 2, FDC fed vs. fasted): outside the equivalence limits; C max geometric means ratio, test higher compared to reference (Food effect part; Group 2, FDC fed vs. fasted): 16.10%; mean C max higher under fed (test) compared with fasted (reference) conditions (Food effect part): approximately 15.9%; Tmax (Food effect part; both, human, plasma, oral): 10 h; half-life (Food effect part; both, human, plasma, oral): 15.5 h; AUC(0-t) (Food effect part; [6]): 6220 ng·h/mL; Geometric means ratio, AUC0–last (Bioequivalence part): 100.96%; Geometric means ratio, AUC0–∞ (Bioequivalence part): 100.66%; Geometric means ratio, C max (Bioequivalence part): 101.49%; CVw (intrasubject coefficient of variation), AUC0–last (Bioequivalence part): 9.6%; CVw (intrasubject coefficient of variation), AUC0–∞ (Bioequivalence part): 9.5%; CVw (intrasubject coefficient of variation), C max (Bioequivalence part): 11.2%; Tmax (Bioequivalence part; Group 1, free combination, fasted (Treatment B), median (range)): 10.0 (3.55–12.0) h; Tmax (Bioequivalence part; both, human, plasma, oral): 10 h; half-life (Bioequivalence part; both, human, plasma, oral): 14.6 h"
CN1CC(=O)N2[C@H](c3ccc4c(c3)OCO4)c3[nH]c4ccccc4c3C[C@@H]2C1=O [Tadalafil],111.07%,111.04%,144.97%,23.4 (6.64) h,–,9.9%,9.9%,17.7%,22300 ng·h/mL,19900 ng·h/mL,22500 ng·h/mL,–,–,22.8 (7.76) h,22.7 (7.26) h,20600 ng·h/mL,20800 ng·h/mL,20700 ng·h/mL,20900 ng·h/mL,2,"geometric mean of tadalafil C max under fed conditions ([3]; tadalafil alone, fed): 586 ng/mL; C max ([3]; tadalafil in a fasted state, another study): 614 ng/mL; intersubject variability in C max (Food effect part; FDC under fasting conditions): 34.0%; C max geometric means ratio, test higher compared to reference (Food effect part; Group 2, FDC fed vs. fasted): 45% and 44.97%; mean C max higher under fed (test) compared with fasted (reference) conditions (Food effect part): approximately 42.5%; Tmax (Food effect part; both, human, plasma, oral): 2.5 h; half-life (Food effect part; both, human, plasma, oral): 24.5 h; AUC(0-t) (Food effect part; [6]): 19700 ng·h/mL; Cmax (Food effect part; both, human, plasma, oral, geometric mean of tadalafil C max under fed conditions, FDC formulation, fed): 666 ng/mL; ratio of geometric mean tadalafil C max, FDC formulation vs. tadalafil (Food effect part; fed conditions, 666 ng/ml vs. 586 ng/ml (ref 21)): 1.14; stability in plasma samples at room temperature [1, 11]: at least 24 h; stability in plasma samples at −20 and −70℃ [1, 11]: 127 days; stability in plasma samples, freeze/thaw cycles [1, 11]: 5 freeze/thaw cycles; Geometric means ratio, AUC0–last (Bioequivalence part): 98.87%; Geometric means ratio, AUC0–∞ (Bioequivalence part): 98.82%; Geometric means ratio, C max (Bioequivalence part): 88.30%; CVw (intrasubject coefficient of variation), AUC0–last (Bioequivalence part): 11.3%; CVw (intrasubject coefficient of variation), AUC0–∞ (Bioequivalence part): 11.3%; CVw (intrasubject coefficient of variation), C max (Bioequivalence part): 16.1%; Tmax (Bioequivalence part; both, human, plasma, oral): 2.5 h"

# From article PMC8500343 (Pharmacology Research & Perspectives, 2021)
